Measurements published in ChEMBL document CHEMBL1811874, “The effect of sulfonate leaving groups on the hypoxia-selective toxicity of nitro analogs of the duocarmycins” (Bioorg Med Chem, 2011).
Converted amounts (≈) assume the structure as drawn.

Legend:
CHO-AA8 = assay: Cytotoxicity against chinese hamster ovary AA8 cells incubated for 4 hrs; assay type: functional, cell-based; conditions: Cricetulus griseus, CHO-AA8, 4 h
EMT6 = assay: Cytotoxicity against mouse EMT6 cells; assay type: functional, cell-based
SK-OV-3 [1] = assay: Cytotoxicity against human SKOV3 cells; assay type: functional, cell-based
Outline: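 Log-phase SKOV3 ovarian carcinoma monolayers were exposed to drug for 4 h under aerobic (20% O₂) or anoxic (<20 ppm O₂) conditions, then stained with sulforhodamine B 5 days later. IC50 was interpolated as the concentration that cut cell density to 50% of same-plate controls, given as mean ± SEM of 2–7 experiments. HCR is IC50(oxic)/IC50(hypoxic), taken as means of intraexperiment ratios.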

HT-29 [2] = assay: Cytotoxicity against human HT-29 cells assessed as reduction of cell density incubated for 4 hrs in oxic (aerobic) condition measured 5 days post dose by SRB assay; assay type: functional, cell-based
Outline: (§1)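 Log-phase monolayers given a 4 h drug exposure under aerobic (20% O₂) or anoxic (<20 ppm O₂) conditions. Cells were then stained with sulforhodamine B 5 days later. IC50 was interpolated as the concentration that cut cell density to 50% of same-plate controls. Values are means of two to seven experiments.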

[3] = Solubility in alphaMEM culture medium containing 5% FCS at 22 degC; assay type: physicochemical
Outline: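 Solubility was measured in αMEM with 5% FCS, equilibrated with 5% CO₂/air, at 22 °C.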

SK-OV-3 [4] = assay: Cytotoxicity against human SKOV3 cells assessed as reduction of cell density incubated for 4 hrs in oxic (aerobic) condition measured 5 days post dose by SRB assay; assay type: functional, cell-based; outline: as §1
SK-OV-3 [5] = assay: Cytotoxicity against human SKOV3 cells assessed as reduction of cell density incubated for 4 hrs in hypoxic (anoxic) condition measured 5 days post dose by SRB assay; assay type: functional, cell-based; outline: as §1
HT-29 [6] = assay: Cytotoxicity against human HT-29 cells assessed as reduction of cell density incubated for 4 hrs in hypoxic (anoxic) condition measured 5 days post dose by SRB assay; assay type: functional, cell-based; outline: as §1
HT-29 [7] = assay: Hypoxic cytotoxicity ratio, ratio of IC50 for human HT-29 cells in oxic (aerobic) condition to IC50 for human HT-29 cells in hypoxic (anoxic) conditions; assay type: functional
Outline: (§2)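 HCR was calculated as IC50(oxic)/IC50(hypoxic) after 4 h drug exposure at 20% O₂ or <20 ppm O₂, with SRB read-out 5 days later.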

SK-OV-3 [8] = assay: Hypoxic cytotoxicity ratio, ratio of IC50 for human SKOV3 cells in oxic (aerobic) condition to IC50 for human SKOV3 cells in hypoxic (anoxic) conditions; assay type: functional; outline: as §2

Row | Structure (SMILES) | IC50 (CHO-AA8) | IC50 (EMT6) | IC50 (SK-OV-3 [1]) | IC50 (HT-29 [2]) | solubility [3] | IC50 (SK-OV-3 [4]) | IC50 (SK-OV-3 [5]) | IC50 (HT-29 [6]) | Ratio IC50 (HT-29 [7]) | Ratio IC50 (SK-OV-3 [8])
1 | COc1cc2cc(C(=O)N3CC(CCl)c4c3cc(N)c3ccccc43)[nH]c2c(OC)c1OC (stereo unspecified) | < 1 nM | 0.4 nM | 1.2 nM |  |  |  |  |  |  | 
2 | CN(C)CCOc1ccc2[nH]c(C(=O)N3CC(CCl)c4c3cc([N+](=O)[O-])c3ccccc43)cc2c1 (stereo unspecified) |  |  |  | 470 nM | 193 µM (≈ 95.1 µg/mL) | 1400 nM | 870 nM | 480 nM |  | 
3 | COc1ccc2[nH]c(C(=O)N3CC(CCl)c4c3cc([N+](=O)[O-])c3ccccc43)cc2c1 (stereo unspecified) |  |  |  | 9700 nM | 38 µM (≈ 16.6 µg/mL) | 4800 nM | 1540 nM | 1300 nM | 7.4 | 3.1
4 | COc1cc2cc(C(=O)N3CC(COS(=O)(=O)C4CCCCC4)c4c3cc(N)c3ccccc43)[nH]c2c(OC)c1OC (stereo unspecified) |  |  |  |  | 37 µM (≈ 22 µg/mL) | 4.9 nM | 6.5 nM |  |  | 1
5 | COc1ccc2[nH]c(C(=O)N3CC(COS(=O)(=O)c4ccc(C)cc4)c4c3cc([N+](=O)[O-])c3ccccc43)cc2c1 (stereo unspecified) |  |  |  | 6500 nM | 12 µM (≈ 6.86 µg/mL) | 11000 nM | 380 nM | 700 nM | 7.9 | 34
